Reference: ChEMBL document CHEMBL4196128 (ACS Med Chem Lett, 2018)

Experiments:
Mus musculus = assay: Oral bioavailability in CD1 mouse at 30 mg/kg; format: ADME, organism-based; settings: in vivo
Procedure, shortened: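 Oral dosing in male CD1 mice (30 mg/kg, n = 27), Sprague–Dawley rats (10 mg/kg, n = 3), beagle dogs (30 mg/kg, n = 3) and cynomolgus monkeys (10 mg/kg, n = 3). Mean Tmax was read from plasma concentration–time data. Bioavailability was derived from oral AUC(0–∞) compared with intravenous AUC.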

[1] = biological target: Mitogen-activated protein kinase 1 (Homo sapiens, UniProt P28482); assay: Inhibition of ERK2 (unknown origin) using peptide substrate measured after 45 mins by IMAP assay
Chain of Mitogen-activated protein kinase 1 (P28482 whole entry): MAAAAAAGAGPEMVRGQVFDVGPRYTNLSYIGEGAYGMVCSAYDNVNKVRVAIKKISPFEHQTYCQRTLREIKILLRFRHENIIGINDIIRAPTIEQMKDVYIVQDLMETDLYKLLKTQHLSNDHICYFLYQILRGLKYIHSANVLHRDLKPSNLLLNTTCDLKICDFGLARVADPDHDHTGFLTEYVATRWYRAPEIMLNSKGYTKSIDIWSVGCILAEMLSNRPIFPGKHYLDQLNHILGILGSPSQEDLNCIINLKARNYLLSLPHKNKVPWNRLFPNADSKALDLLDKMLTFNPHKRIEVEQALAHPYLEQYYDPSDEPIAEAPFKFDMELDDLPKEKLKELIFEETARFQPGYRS

CS[C@@]1(C(=O)Nc2ccc3[nH]nc(-c4ccc(OC(C)C)nc4)c3c2)CCN(CC(=O)N2CC=C(c3ccc(-c4ncn(C)n4)cc3)CC2)C1 [MK-8353]
F (Mus musculus): 80%
IC50 [1]: 7 nM
